Experimental data gathered from unrelated publications.
Lines come from different studies, so protocols differ.
Target: High affinity nerve growth factor receptor (NTRK1, Homo sapiens, UniProt P04629)

Cn1cncc1[C@](O)(COc1ccc(C#N)cc1-c1ccc(OC(F)(F)F)cc1)c1ccc(C#N)cc1 — remaining binding (cell-free assay; competition with immobilised ligand; 1 µM): 91%
C#Cc1n[nH]c2c(-c3cn([C@@H](C)c4ccccc4)c(=O)[nH]c3=O)cc(F)cc12 — inhibition (enzyme activity; inhibitor; 0.1 µM): 5%
COc1ncccc1-c1cnn2ccc(N3CCN(C(=O)OC(C)C)CC3)nc12 — remaining binding (binding; competition with immobilised ligand; 1 µM): 61%
CC(C)(C)c1cc(C=C(C#N)C#N)cc(Br)c1O — remaining activity (enzyme activity; inhibitor; 0.5 µM): 100%
Nc1ncc(-c2nc(N3CCOCC3)nc(N3CCOCC3)n2)c(C(F)F)n1 — remaining binding (cell-free assay; competition with immobilised ligand; 10 µM): 78%
Cn1cc(-c2cc(F)cc(N3CCn4c(cc5c4CCCC5)C3=O)c2CO)cc(Nc2ccc(N3CCN(C4COC4)CC3)cn2)c1=O — inhibition (enzyme activity; inhibitor; 0.1 µM): 15%
O=c1[nH]c2ccccc2n1C1CCN(Cc2ccc(-c3[nH]c4cc5ncnc5cc4nc3-c3ccccc3)cc2)CC1 — remaining signal (cell-free assay; 0.5 µM): 99.4%
C#Cc1n[nH]c2c(-c3cn([C@@H](C)c4ccccn4)c(=O)[nH]c3=O)cc(F)cc12 — inhibition (enzyme activity; inhibitor; 0.1 µM): 11.2%
COc1cc(Nc2ncc(F)c(Nc3ccc4c(n3)NC(=O)C(C)(C)O4)n2)cc(OC)c1OC — inhibition (binding; 10 µM): 100%
Cn1cc(-c2cccc(N3CCc4c(sc5c4CC(C)(C)C5)C3=O)c2CO)cc(Nc2ccncn2)c1=O — inhibition (enzyme activity; inhibitor; 1 µM): 11%
Cc1nn(C)cc1-c1nc2c(N3CCN(Cc4ccc(Cl)cc4)CC3)c(Cl)cnc2[nH]1 — remaining binding (binding; competition with immobilised ligand; 1 µM): 80%
